Measurements taken from paper PMC10674630 (Diabetes, Metabolic Syndrome and Obesity, 2023).
“Also recorded” adds a separate entry of the source.

Tests used:
[1] = tested on: S. aureus (ATCC 25923 and MRSA SA 452); assay: Checkerboard assay, both strains; type: cell-based; settings: for Conversion of resistance to sensitivity by surfactin: addition of at least 64 μg/mL of surfactin, ATCC 25923 and MRSA; for Interaction with surfactin (in words): S. aureus (ATCC 25923 and MRSA)
[2] = tested on: ATCC 25923; settings: for Fold Change: MIC of antibiotic, alone vs with surfactin; for FICI: antibiotic + surfactin
[3] = tested on: SA 452; settings: for Fold Change: MIC of antibiotic, alone vs with surfactin; for FICI: antibiotic + surfactin
[4] = tested on: ATCC 25923; assay: Mutant prevention concentration, ATCC 25923; type: cell-based, S. aureus
Outline: (§1)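 Strains were grown 24 h in MH broth, centrifuged at 4000×g for 10 min and resuspended to 1×1010 CFU/mL. […] MPC was the lowest concentration preventing colonies. MPC/MIC ratio defined the mutant selection window.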

[5] = tested on: SA 452; assay: Mutant prevention concentration, SA 452; type: cell-based, S. aureus
[6] = tested on: S. aureus (ATCC 25923 and MRSA SA 452); assay: Mutant prevention / resistance selection, both strains; type: cell-based; settings: combination of oxacillin and surfactin
Outline: as §1

Structure (SMILES) | Conversion of resistance to sensitivity by surfactin [1] | Interaction with surfactin (in words) [1] | Fold Change [2] | Interaction with surfactin (in words) [2] | Fold Change [3] | FICI [3] | Interaction with surfactin (in words) [3] | MIC/MPC (text: MPC/MIC ratio) ([4]; oxacillin alone) | MIC ([4]; oxacillin alone, unit not in table) | Decrease of MPC/MIC value ([4]; with 64 μg/mL of surfactin vs oxacillin alone) [fold] | MIC/MPC ([5]; oxacillin alone, SA 452) | MIC ([5]; oxacillin alone, SA 452, unit not in table) | Decrease of MPC/MIC value ([5]; with surfactin vs oxacillin alone, MRSA) [fold] | Mutant selection window (MSW), in words [6] | FICI [2]
CC1(C)S[C@@H]2[C@H](NC(=O)[C@H](N)c3ccccc3)C(=O)N2[C@H]1C(=O)O [Ampicillin] | converted them to sensitivity | synergies; also recorded: synergistic effects | 8 | synergistic effects | 128 | 0.133 | significantly synergistic effects | – | – | – | – | – | – | – | –
O=C(O)c1cn(C2CC2)c2cc(N3CCNCC3)c(F)cc2c1=O [Ciprofloxacin] | – | – | – | – | – | 2 | – | – | – | – | – | – | – | – | –
CC[C@H]1OC(=O)[C@H](C)[C@@H](O[C@H]2C[C@@](C)(OC)[C@@H](O)[C@H](C)O2)[C@H](C)[C@@H](O[C@@H]2O[C@H](C)C[C@H](N(C)C)[C@H]2O)[C@](C)(O)C[C@@H](C)C(=O)[C@H](C)[C@@H](O)[C@]1(C)O [Erythromycin] | – | – | – | – | – | 2 | – | – | – | – | – | – | – | – | –
CNC(C)C1CCC(N)C(OC2C(N)CC(N)C(OC3OCC(C)(O)C(NC)C3O)C2O)O1 (stereo not drawn) [Gentamicin] | – | – | – | – | – | 0.25 | significantly synergistic effects | – | – | – | – | – | – | – | –
Cc1onc(-c2ccccc2)c1C(=O)N[C@@H]1C(=O)N2[C@@H]1SC(C)(C)[C@@H]2C(=O)O [Oxacillin] | converted them to sensitivity | synergies; also recorded: synergistic effects | 8 | synergistic effects | – | 0.156 | significantly synergistic effects | 32 | 0.5 | 8 | >32 | 8 | ≥ 2 | narrowed the MSW for oxacillin against MRSA | 0.25
CN(C)[C@@H]1C(O)=C(C(N)=O)C(=O)[C@@]2(O)C(O)=C3C(=O)c4c(O)cccc4[C@@](C)(O)[C@H]3C[C@@H]12 [Tetracycline] | converted them to sensitivity | synergies; also recorded: synergistic effects | 16 | synergistic effects | 128 | 0.133 | significantly synergistic effects | – | – | – | – | – | – | – | 0.188
